# Test results reported in ChEMBL document CHEMBL4043283, “Discovery and Preclinical Development of IIIM-290, an Orally Active Potent Cyclin-Dependent Kinase Inhibitor” (J Med Chem, 2018).
# pIC50: −log10 of the molar value. Calls of active or inactive are those of the source. The calls are words filed in the database; no cut-off is given here.
# What was measured:
# MIA PaCa-2 [1] = test: Antitumor activity against human MIAPaCa2 cells xenografted in CD1 nude mouse assessed as tumor growth inhibition at 50 mg/kg, po qd administered on day 10 to 25 post tumor inoculation relative to control; type: functional; conditions: MIA PaCa-2, po, 240 h, read-out: TGI
# [2] = Ratio of Cmax in Sprague-Dawley rat at 30 mg/kg, po to GI50 for human MIAPaCa2 cells
# MCF7 [3] = test: Growth inhibition of human MCF7 cells after 48 hrs by MTT assay; type: functional; conditions: MCF7, 48 h
# How it was run: (§1)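 Cancer cell lines sourced from the National Cancer Institute (USA). Cells kept in appropriate growth medium at 37 °C, 95% humidity, 5% CO2. Antiproliferation read by tetrazolium (MTT) assay. GI50 values were determined only for compounds selected after an initial single-concentration screen.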
# CDK9/Cyclin K = CDK9/Cyclin K (Homo sapiens, UniProt P50750); test: Inhibition of CDK9/cyclin K (unknown origin) after 30 mins in presence of [33P]-gamma-ATP by filter binding assay; type: protein-complex assay
# Kidney = test: Drug uptake in Sprague-Dawley rat kidney at 30 mg/kg, po after 8 hrs; type: ADME, organism-based; conditions: in vivo
# [4] = test system: Mast/stem cell growth factor receptor Kit (Homo sapiens), P10721 [A829P]; test: Inhibition of partial length human KIT A829P mutant expressed in mammalian expression system at 0.5 uM by KINOMEscan method relative to control
# How it was run: (§2)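 Competition binding screen (KINOMEscan) at 0.5 μM; primary binding read out as % of control, lower values indicating stronger interaction.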
# [5] = Half life in BALB/c mouse at 10 mg/kg, po by LC-MS/MS analysis; type: ADME, organism-based; conditions: in vivo
# Mus musculus = test: Toxicity in Swiss albino mouse allografted with Swiss mouse EAC assessed as mortality at 70 to 100 mg/kg, po administered for 9 day; type: organism-based; conditions: in vivo, 216 h
# [6] = Apparent permeability across apical to basolateral side in human Caco2 cells after 90 mins by LC-MS/MS analysis; type: ADME, cell-based; conditions: Caco-2
# How it was run: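 Caco-2 monolayers were grown for 21 days. Test compound in HBSS containing 10 mM HEPES was added to the apical chamber, and samples were taken from both the apical and basolateral chambers.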
# [7] = Chemical stability of compound in phosphate buffer at pH 4 assessed as parent compound remaining at 120 ug/ml after 24 hrs by HPLC method; type: physicochemical; conditions: read-out: Stability
# Liver = test: Intrinsic clearance in rat liver S9 fraction assessed per mg of protein preincubated for 5 mins followed by NADPH addition measured after 30 mins by LC-MS/MS analysis; type: ADME, tissue-based; conditions: s9, 0.5 h
# MCF7 [8] = test: Growth inhibition of human MCF7 cells at 10 uM after 48 hrs by MTT assay relative to control; type: functional; conditions: MCF7, 48 h, read-out: GI
# How it was run: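 Single-concentration primary screen at 10 μM by MTT assay. Cells were NCI-sourced cancer lines grown in appropriate medium at 37 °C, 95% humidity, 5% CO2. Growth inhibition is expressed relative to control.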
# MIA PaCa-2 [9] = test: Induction of apoptosis in human MIAPaCa2 cells assessed as chromatin condensation in nuclei after 24 hrs by scanning electron microscopy; type: functional, cell-based
# How it was run: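 Cells exposed to different compound concentrations for 24 h on coverslips, fixed in 2.5% glutaraldehyde in 0.1 M phosphate buffer pH 7.2 (4 °C, 24 h), postfixed in 1% OsO4 4 h, ethanol-dehydrated, critical-point dried with HMDS, gold-coated, imaged at 20 kV.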
# [10] = Half life in human hepatocytes at 3 uM after 180 mins by LC-MS/MS analysis; type: ADME, cell-based, Hepatocyte
# [11] = Pancreas to plasma partition coefficient, Kp of the compound in BALB/c mouse at 30 mg/kg, po measured at 0.5 hrs; type: ADME, organism-based; conditions: pancreas and plasma
# MIA PaCa-2 [12] = test: Disruption of mitochondrial membrane potential in human MIAPaCa2 cells by Rh123 dye-based assay; type: functional, cell-based
# [13] = Elimination half life in BALB/c mouse at 10 mg/kg, po by LC-MS/MS analysis; type: ADME, organism-based; conditions: in vivo, read-out: beta t1/2 (converted)
# [14] = Protein binding in rat plasma at 3 uM after 5 hrs by equilibrium dialysis method; type: ADME, cell-free; conditions: read-out: PPB (converted)
# [15] = Half life in dog liver S9 fraction preincubated for 5 mins followed by NADPH addition measured after 30 mins by LC-MS/MS analysis; type: ADME, tissue-based, Canis lupus familiaris
# [16] = target: Receptor tyrosine-protein kinase erbB-3 (Homo sapiens) (UniProt P21860); test: Inhibition of partial length wild type human ERBB3 expressed in mammalian expression system at 0.5 uM by KINOMEscan method relative to control; how it was run: as §2
# HCT-116 = test: Antitumor activity against human HCT116 cells xenografted in CD1 nude mouse assessed as tumor growth inhibition at 50 mg/kg, po qd administered on day 10 to 25 post tumor inoculation relative to control; type: functional; conditions: HCT-116, po, 240 h, read-out: TGI
# [17] = n-octanol-water partition co-efficient, log P of compound by shake flask method; type: physicochemical
# Cytochrome P450 2D6 = Cytochrome P450 2D6 (Homo sapiens, UniProt P10635); test: Time-dependent inhibition of human CYP2D6 at 2 uM using fluorogenic substrate by fluorometric method; type: ADME
# Ehrlich = test: Antitumor activity against Swiss mouse EAC allografted in Swiss albino mouse assessed as tumor growth inhibition at 70 mg/kg, po administered for 9 day measured on day 13 relative to control; type: functional; conditions: read-out: TGI
# [18] = target: Non-receptor tyrosine-protein kinase TYK2 (Homo sapiens) (UniProt P29597); test: Inhibition of partial length wild type human Tyk2 expressed in mammalian expression system at 0.5 uM by KINOMEscan method relative to control; how it was run: as §2
# Salmonella typhimurium [19] = test: Mutagenicity in Salmonella typhimurium TA1535 at 50 ug/plate in absence of liver S9 fraction by Ames test; type: toxicity; conditions: salmonella enterica subsp. enterica serovar typhimurium
# DU-145 = test: Growth inhibition of human DU145 cells after 48 hrs by MTT assay; type: functional; conditions: DU-145, 48 h; how it was run: as §1
# [20] = Intrinsic clearance in monkey liver S9 fraction assessed per mg of protein preincubated for 5 mins followed by NADPH addition measured after 30 mins by LC-MS/MS analysis; type: ADME, tissue-based, Macaca mulatta; conditions: rhesus monkey, s9, 0.5 h
# serum albumin = serum albumin (Homo sapiens, UniProt P02768); test: Binding affinity to human serum albumin; type: ADME; conditions: read-out: PB (converted)
# [21] = Half life in monkey liver microsomes at 100 uM after 30 mins by LC-MS/MS analysis; type: ADME, Macaca mulatta, microsome; conditions: rhesus monkey
# How it was run: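 Parent loss followed over time to give half-life, with NADPH as cofactor for microsomal phase I metabolism.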
# [22] = target: Cyclin-dependent kinase 5/CDK5 activator 1 (Homo sapiens, UniProt Q00535); test: Inhibition of CDK5/cyclin p25 (unknown origin) after 30 mins in presence of [33P]-gamma-ATP by filter binding assay; type: protein-complex assay
# [23] = Thermodynamic equilibrium solubility of compound in SGF at pH 1.2 after 5 hrs by shake flask method; type: physicochemical; conditions: read-out: Therm_solubility
# Salmonella typhimurium [24] = test: Mutagenicity in Salmonella typhimurium TA1535 at 50 ug/plate in presence of liver S9 fraction by Ames test; type: toxicity; conditions: salmonella enterica subsp. enterica serovar typhimurium
# [25] = Tmax in BALB/c mouse at 30 mg/kg, po by LC-MS/MS analysis; type: ADME, organism-based; conditions: in vivo
# Sequence of Receptor tyrosine-protein kinase erbB-3 (Homo sapiens) (P21860 whole entry): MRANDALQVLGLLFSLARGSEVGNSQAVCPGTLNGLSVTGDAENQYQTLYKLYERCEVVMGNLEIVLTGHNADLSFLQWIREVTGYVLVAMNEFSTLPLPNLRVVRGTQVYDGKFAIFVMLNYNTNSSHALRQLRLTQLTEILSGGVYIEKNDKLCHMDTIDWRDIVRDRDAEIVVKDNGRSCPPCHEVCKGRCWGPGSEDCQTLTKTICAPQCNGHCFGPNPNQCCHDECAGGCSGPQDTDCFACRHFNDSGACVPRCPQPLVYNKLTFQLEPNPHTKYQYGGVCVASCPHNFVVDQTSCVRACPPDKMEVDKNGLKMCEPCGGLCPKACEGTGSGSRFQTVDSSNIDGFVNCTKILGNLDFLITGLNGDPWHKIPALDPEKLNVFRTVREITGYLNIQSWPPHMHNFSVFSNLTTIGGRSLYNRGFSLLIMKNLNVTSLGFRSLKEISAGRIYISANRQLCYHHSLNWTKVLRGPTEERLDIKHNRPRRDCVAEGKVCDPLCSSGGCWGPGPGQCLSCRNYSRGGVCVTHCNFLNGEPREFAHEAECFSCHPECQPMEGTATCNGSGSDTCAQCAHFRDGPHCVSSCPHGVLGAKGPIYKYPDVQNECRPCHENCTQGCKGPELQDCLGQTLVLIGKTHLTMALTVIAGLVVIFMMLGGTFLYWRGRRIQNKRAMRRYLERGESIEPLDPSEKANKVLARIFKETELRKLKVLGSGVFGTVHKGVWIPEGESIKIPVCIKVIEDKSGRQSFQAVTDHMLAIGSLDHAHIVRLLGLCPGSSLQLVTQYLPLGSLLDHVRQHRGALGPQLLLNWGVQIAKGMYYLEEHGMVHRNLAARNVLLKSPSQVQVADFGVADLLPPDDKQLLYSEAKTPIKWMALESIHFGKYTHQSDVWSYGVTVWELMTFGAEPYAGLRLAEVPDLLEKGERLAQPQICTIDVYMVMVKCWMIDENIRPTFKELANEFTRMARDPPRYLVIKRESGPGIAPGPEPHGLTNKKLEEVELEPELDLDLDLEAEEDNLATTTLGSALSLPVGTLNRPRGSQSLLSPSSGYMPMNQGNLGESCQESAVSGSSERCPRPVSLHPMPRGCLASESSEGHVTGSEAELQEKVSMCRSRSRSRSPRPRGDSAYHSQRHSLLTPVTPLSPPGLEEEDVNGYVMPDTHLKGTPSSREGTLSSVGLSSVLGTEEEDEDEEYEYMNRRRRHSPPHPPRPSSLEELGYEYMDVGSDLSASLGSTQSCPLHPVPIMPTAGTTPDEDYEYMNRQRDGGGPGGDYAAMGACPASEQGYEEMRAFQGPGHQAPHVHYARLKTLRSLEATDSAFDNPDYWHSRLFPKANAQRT
# Sequence of Mast/stem cell growth factor receptor Kit (Homo sapiens), P10721 [A829P] (P10721 whole entry A829P): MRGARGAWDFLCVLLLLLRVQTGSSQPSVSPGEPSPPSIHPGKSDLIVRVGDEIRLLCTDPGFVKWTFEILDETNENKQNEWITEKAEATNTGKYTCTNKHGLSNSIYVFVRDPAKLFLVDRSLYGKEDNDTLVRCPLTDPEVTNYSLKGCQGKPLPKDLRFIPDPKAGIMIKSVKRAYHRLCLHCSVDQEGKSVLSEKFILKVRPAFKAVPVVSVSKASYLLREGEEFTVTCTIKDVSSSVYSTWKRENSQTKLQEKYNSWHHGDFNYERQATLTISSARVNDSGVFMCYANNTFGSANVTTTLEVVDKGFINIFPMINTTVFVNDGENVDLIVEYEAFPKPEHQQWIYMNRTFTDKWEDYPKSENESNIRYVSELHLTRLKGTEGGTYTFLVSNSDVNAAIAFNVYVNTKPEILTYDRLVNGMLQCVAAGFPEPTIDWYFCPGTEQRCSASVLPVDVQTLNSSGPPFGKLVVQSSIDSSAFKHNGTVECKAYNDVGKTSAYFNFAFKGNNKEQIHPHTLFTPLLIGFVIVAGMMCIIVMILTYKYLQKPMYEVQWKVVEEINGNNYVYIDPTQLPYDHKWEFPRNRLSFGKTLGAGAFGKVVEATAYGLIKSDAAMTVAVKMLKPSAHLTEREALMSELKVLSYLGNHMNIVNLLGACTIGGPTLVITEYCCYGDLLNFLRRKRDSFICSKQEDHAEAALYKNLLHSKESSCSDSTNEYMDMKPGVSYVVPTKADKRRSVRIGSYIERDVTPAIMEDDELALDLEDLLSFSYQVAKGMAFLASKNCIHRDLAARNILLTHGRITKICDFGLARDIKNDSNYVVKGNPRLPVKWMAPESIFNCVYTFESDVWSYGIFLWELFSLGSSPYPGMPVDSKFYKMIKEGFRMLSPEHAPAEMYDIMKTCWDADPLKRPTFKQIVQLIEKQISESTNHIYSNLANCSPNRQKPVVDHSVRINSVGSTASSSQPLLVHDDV
# Sequence of Cyclin-dependent kinase 5/CDK5 activator 1 (Q00535 whole entry): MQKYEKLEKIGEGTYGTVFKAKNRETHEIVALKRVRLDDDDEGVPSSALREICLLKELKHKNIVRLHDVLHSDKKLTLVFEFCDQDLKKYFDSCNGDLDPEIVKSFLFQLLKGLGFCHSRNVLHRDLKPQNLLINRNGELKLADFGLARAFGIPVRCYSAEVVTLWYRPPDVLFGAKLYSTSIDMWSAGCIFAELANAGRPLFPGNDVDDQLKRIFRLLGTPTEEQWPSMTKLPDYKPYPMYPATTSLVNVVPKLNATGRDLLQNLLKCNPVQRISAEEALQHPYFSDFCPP
# Sequence of Cyclin-dependent kinase 5/CDK5 activator 1 (Q15078 whole entry, further chain): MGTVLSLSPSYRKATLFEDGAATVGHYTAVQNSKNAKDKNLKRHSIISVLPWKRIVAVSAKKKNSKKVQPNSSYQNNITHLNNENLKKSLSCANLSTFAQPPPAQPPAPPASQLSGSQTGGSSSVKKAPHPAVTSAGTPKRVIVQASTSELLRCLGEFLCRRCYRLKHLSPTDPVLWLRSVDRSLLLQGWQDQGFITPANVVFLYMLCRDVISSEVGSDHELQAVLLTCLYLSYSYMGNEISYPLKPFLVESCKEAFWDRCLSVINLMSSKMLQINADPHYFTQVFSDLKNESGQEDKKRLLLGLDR
# Sequence of serum albumin (P02768 whole entry): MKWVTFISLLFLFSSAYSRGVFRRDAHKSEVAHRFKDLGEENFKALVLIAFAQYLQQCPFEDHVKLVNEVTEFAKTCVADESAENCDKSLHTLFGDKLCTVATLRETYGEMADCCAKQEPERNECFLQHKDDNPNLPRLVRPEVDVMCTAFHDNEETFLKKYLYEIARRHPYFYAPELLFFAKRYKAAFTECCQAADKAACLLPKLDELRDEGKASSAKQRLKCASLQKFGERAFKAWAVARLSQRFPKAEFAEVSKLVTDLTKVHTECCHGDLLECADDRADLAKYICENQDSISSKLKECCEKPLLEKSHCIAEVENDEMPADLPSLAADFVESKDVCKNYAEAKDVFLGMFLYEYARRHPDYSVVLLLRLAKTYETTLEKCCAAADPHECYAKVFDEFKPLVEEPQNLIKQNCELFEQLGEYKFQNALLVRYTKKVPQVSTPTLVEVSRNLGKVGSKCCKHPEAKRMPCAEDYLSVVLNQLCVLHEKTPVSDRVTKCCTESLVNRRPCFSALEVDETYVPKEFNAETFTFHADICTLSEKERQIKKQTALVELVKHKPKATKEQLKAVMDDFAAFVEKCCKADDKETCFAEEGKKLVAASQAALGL
# Sequence of Non-receptor tyrosine-protein kinase TYK2 (Homo sapiens) (P29597 whole entry): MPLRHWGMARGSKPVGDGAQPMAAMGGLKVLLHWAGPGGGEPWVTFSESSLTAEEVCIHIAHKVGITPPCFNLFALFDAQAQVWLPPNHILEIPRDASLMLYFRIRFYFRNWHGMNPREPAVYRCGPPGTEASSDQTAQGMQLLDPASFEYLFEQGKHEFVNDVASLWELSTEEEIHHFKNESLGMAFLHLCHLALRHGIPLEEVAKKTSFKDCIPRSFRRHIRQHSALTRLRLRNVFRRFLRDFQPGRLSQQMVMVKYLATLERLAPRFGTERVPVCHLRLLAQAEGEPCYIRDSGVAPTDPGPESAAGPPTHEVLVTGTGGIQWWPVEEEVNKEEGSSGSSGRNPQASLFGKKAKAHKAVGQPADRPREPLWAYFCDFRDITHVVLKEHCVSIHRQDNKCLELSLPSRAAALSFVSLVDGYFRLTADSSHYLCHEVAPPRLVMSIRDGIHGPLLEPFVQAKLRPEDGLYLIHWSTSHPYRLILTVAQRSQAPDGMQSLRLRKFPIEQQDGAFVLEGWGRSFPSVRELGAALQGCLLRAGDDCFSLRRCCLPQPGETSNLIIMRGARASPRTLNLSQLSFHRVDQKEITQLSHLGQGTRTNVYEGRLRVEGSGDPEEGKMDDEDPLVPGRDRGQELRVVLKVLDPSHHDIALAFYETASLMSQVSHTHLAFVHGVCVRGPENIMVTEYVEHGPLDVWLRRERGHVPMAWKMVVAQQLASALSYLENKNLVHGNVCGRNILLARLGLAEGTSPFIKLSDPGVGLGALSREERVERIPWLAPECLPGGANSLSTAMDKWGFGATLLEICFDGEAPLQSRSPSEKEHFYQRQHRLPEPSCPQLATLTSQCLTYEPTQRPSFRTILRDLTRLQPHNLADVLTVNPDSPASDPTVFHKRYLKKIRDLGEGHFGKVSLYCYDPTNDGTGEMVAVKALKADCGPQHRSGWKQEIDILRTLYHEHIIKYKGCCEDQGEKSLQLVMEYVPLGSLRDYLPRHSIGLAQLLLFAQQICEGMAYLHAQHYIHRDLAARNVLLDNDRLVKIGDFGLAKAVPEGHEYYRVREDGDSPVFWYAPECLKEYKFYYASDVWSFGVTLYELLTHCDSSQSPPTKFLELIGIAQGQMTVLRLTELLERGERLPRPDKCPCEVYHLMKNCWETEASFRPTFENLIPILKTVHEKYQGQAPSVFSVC
compound,measurement,setting,value
CN1CC[C@H](c2c(O)cc(O)c3c(=O)cc(/C=C/c4c(Cl)cccc4Cl)oc23)[C@H](O)C1,inhibition in vivo at 50 mg/kg,MIA PaCa-2 [1],40 to 52%
same,Ratio,[2],4
same,GI50,MCF7 [3],4000 nM
same,pIC50,CDK9/Cyclin K,6.39
same,Drug uptake,Kidney,Active
same,inhibition,[4],> 98%
same,half-life,[5],3.61 h
same,Activity,Mus musculus,Non-Toxic
same,Papp A→B at 1.5 h,[6],2.1 ×10⁻⁶ cm/s
same,"remaining at 24 h, 120 ug/ml",[7],100%
same,CLint,Liver,45 µL/min/mg
same,inhibition of growth at 10 µM,MCF7 [8],80%
same,Activity,MIA PaCa-2 [9],Active
same,half-life at 3 µM,[10],12.1 h
same,Kp at 0.5 h,[11],14.2
same,Activity,MIA PaCa-2 [12],Active
same,half-life,[13],4.65 h
same,"fraction unbound at 5 h, 3 µM",[14],0.046
same,half-life,[15],1.95 h
same,inhibition,[16],> 98%
same,inhibition in vivo at 50 mg/kg,HCT-116,40 to 52%
same,logP,[17],3.09
same,TDI,Cytochrome P450 2D6,Not Active
same,inhibition in vivo at 70 mg/kg,Ehrlich,31%
same,inhibition,[18],> 98%
same,Activity,Salmonella typhimurium [19],Non-Toxic
same,GI50,DU-145,5000 nM
same,CLint,[20],25 µL/min/mg
same,fraction unbound,serum albumin,0.033
same,half-life at 100 µM,[21],0.417 h
same,pIC50,[22],7.81
same,solubility thermodynamic at 5 h,[23],8.81 µg/mL
same,Activity,Salmonella typhimurium [24],Non-Toxic
same,Tmax,[25],0.54 h
